Experimental data from ChEMBL document CHEMBL1156174, “Antiproliferative activity of synthetic naphthoquinones related to lapachol. First synthesis of 5-hydroxylapachol” (Bioorg Med Chem, 2010).

How the values were obtained:
A2780 = assay: Growth inhibition of human A2780 cells after 48 hrs by sulforhodamine B assay; assay type: functional; details: A2780, 48 h
In short: (§1)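 Cells in RPMI 1640 with 5% heat-inactivated FCS and 2 mM L-glutamine at 37 °C, 5% CO2. Seeded per well: 7500 (HBL-100, SW1573), 15,000 (A2780, HeLa, T47D) or 20,000 (WiDr). Drug added day 1 in triplicate dilutions (DMSO 0.25% v/v) for 48 h. Cells fixed with cold TCA, 60 min, 4 °C, then SRB stained and read at 492 nm. NCI percentage-growth formulas used; GI50 taken at PG +50.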

HBL-100 = assay: Growth inhibition of human HBL100 cells after 48 hrs by sulforhodamine B assay; assay type: functional; details: HBL-100, 48 h; in short: as §1
T47D = assay: Growth inhibition of human T47D cells after 48 hrs by sulforhodamine B assay; assay type: functional; in short: as §1
SW1573 = assay: Growth inhibition of human SW1573 cells after 48 hrs by sulforhodamine B assay; assay type: functional; details: SW1573, 48 h; in short: as §1
WiDr = assay: Growth inhibition of human WiDr cells after 48 hrs by sulforhodamine B assay; assay type: functional; in short: as §1
HeLa = assay: Growth inhibition of human HeLa cells after 48 hrs by sulforhodamine B assay; assay type: functional; in short: as §1
Artemia salina = assay: Toxicity in Artemia salina; assay type: organism-based; details: in vivo

Row | Compound | GI50 (A2780) | GI50 (T47D) | GI50 (SW1573) | GI50 (HeLa) | GI50 (HBL-100) | GI50 (WiDr) | Activity (Artemia salina)
1 | COC1=C(CC=C(C)C)C(=O)c2c(OC)cccc2C1=O | 21 µM | 45 µM | 5.8 µM | 18 µM | 17 µM | 28 µM | –
2 | O=C1C=C(O)c2c(O)cccc2C1=O | > 100 µM | > 100 µM | > 100 µM | > 100 µM | > 100 µM | > 100 µM | –
3 | CC(C)=CCC1=C(O)C(=O)c2ccccc2C1=O [LAPACHOL] | 1.9 µM | 76 µM | 34 µM | 2.3 µM | 7.8 µM | 36 µM | 5 ppm
4 | NC1=CC(=O)c2cccc(O)c2C1=O | 3.1 µM | 4 µM | 2 µM | 5.7 µM | 2.9 µM | 3.5 µM | –
5 | O=C1C=CC(=O)c2c(O)cccc21 [JUGLONE] | 64 µM | 77 µM | 50 µM | 89 µM | 66 µM | 81 µM | –
6 | C=CC(C)(C)C1=C(O)C(=O)c2c(O)cccc2C1=O | 21 µM | 30 µM | 3.8 µM | 24 µM | 16 µM | 23 µM | –
7 | CC(C)=CCOC1=C(CC=C(C)C)C(=O)c2cccc(O)c2C1=O | 5.9 µM | 28 µM | 5.1 µM | 20 µM | 20 µM | 22 µM | –
8 | CC1(C)CCC2=C(O1)C(=O)c1cccc(O)c1C2=O | 3.2 µM | 21 µM | 2.7 µM | 12 µM | 2.6 µM | 18 µM | –
9 | O=C1C=C(O)c2cccc(O)c2C1=O | 28 µM | > 100 µM | 86 µM | 90 µM | > 100 µM | > 100 µM | –
10 | CC(C)=CCOC1=CC(=O)c2c(O)cccc2C1=O | 12 µM | 28 µM | 17 µM | 18 µM | 27 µM | 18 µM | –
11 | C=C(C)C1CC2=C(O1)C(=O)c1ccccc1C2=O (stereo not drawn) [DEHYDROISO-ALPHA-LAPACHONE] | 2.6 µM | 21 µM | 1.9 µM | 2.1 µM | 2.3 µM | 2.7 µM | –
12 | CC(C)=CCC1=C(O)C(=O)c2c(O)cccc2C1=O | 3.9 µM | 30 µM | 18 µM | 2.6 µM | 21 µM | 19 µM | –
13 | C=CC(C)(C)C1=C(O)C(=O)c2cccc(O)c2C1=O | 26 µM | 27 µM | 36 µM | 28 µM | 31 µM | 31 µM | –
14 | CC1(C)CCC2=C(O1)C(=O)c1ccccc1C2=O [ALPHA-LAPACHONE] | 4 µM | 25 µM | 3.1 µM | 15 µM | 14 µM | 26 µM | –
15 | CN(C)C1=CC(=O)c2c(O)cccc2C1=O | 16 µM | 38 µM | 35 µM | 19 µM | 30 µM | 32 µM | –

More lines, main results first:

Row | GI50 (A2780) | GI50 (T47D) | GI50 (SW1573) | GI50 (HeLa) | Compound | GI50 (HBL-100) | GI50 (WiDr) | Activity (Artemia salina)
16 | 1.8 µM | 22 µM | 4.8 µM | 3.5 µM | COC1=C(CC=C(C)C)C(=O)c2c(O)cccc2C1=O | 20 µM | 20 µM | –
17 | 1.1 µM | 2.3 µM | 0.76 µM | 0.81 µM | CC1(C)CCC2=C(O1)c1ccccc1C(=O)C2=O [LAPACHONE] | 0.69 µM | 2 µM | –
18 | 0.57 µM | 8.1 µM | 0.7 µM | 0.42 µM | CC(C)=CCC1=C(O)C(=O)c2cccc(O)c2C1=O | 0.6 µM | 6.3 µM | –
19 | 2.1 µM | 2.3 µM | 2.3 µM | 2.4 µM | CC(C)(I)C1CC2=C(O1)C(=O)c1cccc(O)c1C2=O (centres undefined) | 2 µM | 1.9 µM | –
20 | 2.4 µM | 34 µM | 5.3 µM | 7.1 µM | CN(C)C1=CC(=O)c2cccc(O)c2C1=O | 5.7 µM | 17 µM | –
21 | 1.6 µM | 2.5 µM | 0.4 µM | 1.3 µM | CC1(C)C2=C(OC1CI)C(=O)c1c(O)cccc1C2=O (centres undefined) | 0.41 µM | 2 µM | –
22 | 1.7 µM | 1.8 µM | 1.3 µM | 1.7 µM | CC1(C)C2=C(OC1CI)C(=O)c1cccc(O)c1C2=O (centres undefined) | 1.9 µM | 2 µM | –
23 | 2.2 µM | 23 µM | 2.8 µM | 2.2 µM | CC(C)(O[N+](=O)[O-])C1CC2=C(O1)C(=O)c1cccc(O)c1C2=O (centres undefined) | 2.8 µM | 18 µM | –
24 | 0.82 µM | 2.2 µM | 0.83 µM | 0.8 µM | C=C(C)C1CC2=C(O1)C(=O)c1cccc(O)c1C2=O (centres undefined) | 0.94 µM | 2 µM | –
25 | 2.1 µM | 20 µM | 2.5 µM | 1.8 µM | CC(C)(O[N+](=O)[O-])C1CC2=C(O1)C(=O)c1ccccc1C2=O (centres undefined) | 2.1 µM | 4.8 µM | –
26 | 2 µM | 23 µM | 7.7 µM | 4.5 µM | CC(C)=CCOC1=CC(=O)c2cccc(O)c2C1=O | 19 µM | 7.3 µM | –
27 | 1 µM | 21 µM | 4.3 µM | 1.9 µM | CC(C)=CCOC1=C(CC=C(C)C)C(=O)c2c(O)cccc2C1=O | 1.6 µM | 11 µM | –
28 | 2.4 µM | 19 µM | 4.8 µM | 2.3 µM | CC1(C)C=CC2=C(O1)C(=O)c1c(O)cccc1C2=O | 3.9 µM | 19 µM | –
